From ChEMBL document CHEMBL4011650, “3-Hydroxy-1H-quinazoline-2,4-dione as a New Scaffold To Develop Potent and Selective Inhibitors of the Tumor-Associated Carbonic Anhydrases IX and XII” (J Med Chem, 2017)

Experiments:
[1] = Antiproliferative activity against human HT-29 cells assessed as cell viability at 30 uM after 72 hrs under normoxic conditions by MTT assay relative to control; assay type: cell-based; settings: read-out: Activity
Summary of the method: (§1)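 HT-29 cells in high-glucose DMEM with 20% FBS were seeded at 1·10^4/well and treated 24 h later. Incubation was under normoxia (20% O2, air with 5% CO2) at 37 °C for 16, 48 or 72 h. Viability was read by MTT reduction (1 mg/ml, 30 min), with formazan in DMSO read at 550 nm, relative to untreated control set at 100%. Quadruplicates on at least three cell batches.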

[2] = test system: HT-29; experiment: Antiproliferative activity against human HT-29 cells assessed as cell viability at 100 uM after 72 hrs under hypoxic conditions by MTT assay relative to control; assay type: functional; settings: HT-29, 72 h, read-out: Activity
Summary of the method: (§2)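 HT-29 cells were grown in high-glucose DMEM with 20% FBS, seeded at 1·10^4/well and dosed 24 h later. Incubation was in a hypoxic chamber (0.1% O2, 5% CO2, balance N2) for 16, 48 or 72 h. Cells were washed, given MTT 1 mg/ml for 30 min at 37 °C, and formazan was dissolved in DMSO and read at 550 nm. Viability is % of untreated control, mean ± S.E.M.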

[3] = target: Carbonic anhydrase 1 (Homo sapiens, UniProt P00915); experiment: Inhibition of recombinant human carbonic anhydrase 1 preincubated for 15 mins prior to testing by phenol red based stopped-flow CO2 hydration assay
[4] = test system: HT-29; experiment: Antiproliferative activity against human HT-29 cells assessed as cell viability at 300 uM after 72 hrs under hypoxic conditions by MTT assay relative to control; assay type: functional; settings: HT-29, 72 h, read-out: Activity; summary of the method: as §2
[5] = Antiproliferative activity against human HT-29 cells assessed as cell viability at 300 uM after 72 hrs under normoxic conditions by MTT assay relative to control; assay type: cell-based; settings: read-out: Activity; summary of the method: as §1
[6] = target: Carbonic anhydrase 2 (Homo sapiens, UniProt P00918); experiment: Inhibition of recombinant human carbonic anhydrase 2 preincubated for 15 mins prior to testing by phenol red based stopped-flow CO2 hydration assay
[7] = Antiproliferative activity against human HT-29 cells assessed as cell viability at 100 uM after 72 hrs under normoxic conditions by MTT assay relative to control; assay type: cell-based; settings: read-out: Activity; summary of the method: as §1
[8] = target: Carbonic anhydrase 9 (Homo sapiens, UniProt Q16790)
[9] = test system: HT-29; experiment: Antiproliferative activity against human HT-29 cells assessed as cell viability at 30 uM after 72 hrs under hypoxic conditions by MTT assay relative to control; assay type: functional; settings: HT-29, 72 h, read-out: Activity; summary of the method: as §2
[10] = Antiproliferative activity against human HT-29 cells assessed as cell viability at 300 uM after 48 hrs under normoxic conditions by MTT assay relative to control; assay type: cell-based; settings: read-out: Activity; summary of the method: as §1
[11] = test system: HT-29; experiment: Antiproliferative activity against human HT-29 cells assessed as cell viability at 300 uM after 48 hrs under hypoxic conditions by MTT assay relative to control; assay type: functional; settings: HT-29, 48 h, read-out: Activity; summary of the method: as §2
[12] = test system: HT-29; experiment: Antiproliferative activity against human HT-29 cells assessed as cell viability at 30 uM after 48 hrs under hypoxic conditions by MTT assay relative to control; assay type: functional; settings: HT-29, 48 h, read-out: Activity; summary of the method: as §2
[13] = Antiproliferative activity against human HT-29 cells assessed as cell viability at 100 uM after 48 hrs under normoxic conditions by MTT assay relative to control; assay type: cell-based; settings: read-out: Activity; summary of the method: as §1
[14] = test system: HT-29; experiment: Antiproliferative activity against human HT-29 cells assessed as cell viability at 100 uM after 48 hrs under hypoxic conditions by MTT assay relative to control; assay type: functional; settings: HT-29, 48 h, read-out: Activity; summary of the method: as §2
[15] = Antiproliferative activity against human HT-29 cells assessed as cell viability at 30 uM after 48 hrs under normoxic conditions by MTT assay relative to control; assay type: cell-based; settings: read-out: Activity; summary of the method: as §1

Carbonic anhydrase 1, sequence (P00915 whole entry): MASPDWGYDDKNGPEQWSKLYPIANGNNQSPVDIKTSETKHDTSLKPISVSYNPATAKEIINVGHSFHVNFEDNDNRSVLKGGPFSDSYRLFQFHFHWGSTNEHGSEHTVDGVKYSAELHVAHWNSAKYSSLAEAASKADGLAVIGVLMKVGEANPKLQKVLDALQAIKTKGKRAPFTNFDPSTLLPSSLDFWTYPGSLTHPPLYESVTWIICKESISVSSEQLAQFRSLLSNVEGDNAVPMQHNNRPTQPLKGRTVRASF

Row | Compound | viability at 72 h, 30 µM [1] [%] | viability at 100 µM [2] [%] | Ki [3] [µM] | viability at 300 µM [4] [%] | viability at 72 h, 300 µM [5] [%] | Ki [6] [µM] | viability at 72 h, 100 µM [7] [%] | Ki [8] [µM] | viability at 30 µM [9] [%] | viability at 48 h, 300 µM [10] [%] | viability at 300 µM [11] [%] | viability at 30 µM [12] [%] | viability at 48 h, 100 µM [13] [%] | viability at 100 µM [14] [%] | viability at 48 h, 30 µM [15] [%]
1 | O=c1[nH]c2ccc([N+](=O)[O-])cc2c(=O)n1O | 95.6 | 93.7 | > 10 | 87.3 | 94.3 | > 10 | 94.1 | 0.0046 | 94.7 | 95.1 | 96.7 | 98.8 | 95.5 | 99.5 | 101
2 | COn1c(=O)[nH]c2cc(Cl)ccc2c1=O | – | – | > 10 | – | – | > 10 | – | 0.208 | – | – | – | – | – | – | –
3 | O=C(O)c1ccc(C(=O)Nc2cc3c(=O)n(O)c(=O)[nH]c3cc2Cl)cc1 | – | – | > 10 | – | – | > 10 | – | 0.0079 | – | – | – | – | – | – | –
4 | O=c1[nH]c2cc(Cl)c(-n3cccc3)cc2c(=O)n1O | – | – | > 10 | – | – | > 10 | – | 0.0083 | – | – | – | – | – | – | –
5 | O=C(O)CCC(=O)Nc1ccc2[nH]c(=O)n(O)c(=O)c2c1 | – | – | > 10 | – | – | > 10 | – | 0.0648 | – | – | – | – | – | – | –
6 | O=C(O)CCC(=O)Nc1cc2c(=O)n(O)c(=O)[nH]c2cc1Cl | – | – | > 10 | – | – | > 10 | – | 0.007 | – | – | – | – | – | – | –
7 | O=c1[nH]c2cc(Cl)c(Cl)cc2c(=O)n1O | 107 | 78.1 | > 10 | 24.5 | 20.6 | > 10 | 73.5 | 0.0082 | 93.3 | 9.44 | 14.8 | 106 | 91 | 76 | 93.4
8 | O=c1[nH]c2cc(C(F)(F)F)ccc2c(=O)n1O | – | – | > 10 | – | – | > 10 | – | 0.0082 | – | – | – | – | – | – | –
9 | O=c1[nH]c2cc(Cl)ccc2c(=O)n1O | – | – | > 10 | – | – | > 10 | – | 0.0697 | – | – | – | – | – | – | –
10 | O=c1[nH]c2cc(Cl)c([N+](=O)[O-])cc2c(=O)n1O | 36.8 | 55.9 | > 10 | 63.5 | 70.3 | > 10 | 61.2 | – | 41.6 | 77.6 | 70.8 | 45.7 | 72.5 | 64.6 | 58.2
11 | O=C(Nc1cc2c(=O)n(O)c(=O)[nH]c2cc1Cl)c1ccccc1 | – | – | > 10 | – | – | > 10 | – | 0.0588 | – | – | – | – | – | – | –
12 | O=C(Nc1ccccc1)Nc1ccc2[nH]c(=O)n(O)c(=O)c2c1 | – | – | > 10 | – | – | > 10 | – | 0.301 | – | – | – | – | – | – | –
13 | O=c1[nH]c2ccc(-n3cnnc3)cc2c(=O)n1O | – | – | > 10 | – | – | > 10 | – | 0.0695 | – | – | – | – | – | – | –
14 | O=C(Nc1ccccc1)Nc1cc2c(=O)n(O)c(=O)[nH]c2cc1Cl | – | – | > 10 | – | – | > 10 | – | 0.0428 | – | – | – | – | – | – | –
15 | O=C1C=CCN1c1cc2c(=O)n(O)c(=O)[nH]c2cc1Cl | 36.4 | 45.7 | > 10 | 65.2 | 68.3 | > 10 | 57.3 | 0.0083 | 20.6 | 106 | 88.9 | 50.6 | 56.2 | 60.1 | 48.5
16 | O=C(O)c1ccccc1C(=O)Nc1ccc2[nH]c(=O)n(O)c(=O)c2c1 | – | – | > 10 | – | – | > 10 | – | 0.0625 | – | – | – | – | – | – | –
17 | CC(=O)Nc1nnc(S(N)(=O)=O)s1 [ACETAZOLAMIDE] | 97.6 | 111 | – | 84.1 | 93.2 | – | 95.8 | – | 107 | 101 | 85.7 | 108 | 101 | 102 | 96.8
18 | O=c1[nH]c2ccccc2c(=O)n1O | – | – | > 10 | – | – | > 10 | – | 0.48 | – | – | – | – | – | – | –
19 | O=C(O)COn1c(=O)[nH]c2cc(Cl)c([N+](=O)[O-])cc2c1=O | – | – | > 10 | – | – | > 10 | – | 0.018 | – | – | – | – | – | – | –
20 | O=c1[nH]c2cc(Cl)c(-n3cnnc3)cc2c(=O)n1O | – | – | > 10 | – | – | > 10 | – | 0.0333 | – | – | – | – | – | – | –
21 | O=c1[nH]c2cc(C(F)(F)F)c(-n3cnnc3)cc2c(=O)n1O | – | – | > 10 | – | – | > 10 | – | – | – | – | – | – | – | – | –
22 | Nc1ccc2[nH]c(=O)n(O)c(=O)c2c1 | – | – | > 10 | – | – | > 10 | – | 0.273 | – | – | – | – | – | – | –
23 | O=c1[nH]c2ccc(Cl)cc2c(=O)n1O | – | – | > 10 | – | – | > 10 | – | 0.0482 | – | – | – | – | – | – | –
24 | O=c1[nH]c2cc(Cl)cc(Cl)c2c(=O)n1O | 94.2 | 87 | > 10 | 78.9 | 94.9 | > 10 | 95.9 | 0.0077 | 93 | 91 | 104 | 101 | 93.8 | 102 | 92.6
25 | O=C(O)c1ccccc1C(=O)Nc1cc2c(=O)n(O)c(=O)[nH]c2cc1Cl | – | – | > 10 | – | – | > 10 | – | 0.0081 | – | – | – | – | – | – | –
26 | Nc1cc2c(=O)n(O)c(=O)[nH]c2cc1Cl | – | – | > 10 | – | – | > 10 | – | 0.0431 | – | – | – | – | – | – | –
27 | O=C(NCc1ccccc1)Nc1cc2c(=O)n(O)c(=O)[nH]c2cc1Cl | – | – | > 10 | – | – | > 10 | – | 0.0069 | – | – | – | – | – | – | –
28 | O=c1[nH]c2cc(Cl)c(-n3ccnc3)cc2c(=O)n1O | – | – | > 10 | – | – | > 10 | – | 0.0749 | – | – | – | – | – | – | –
